Experimental data from different studies.
Protocols differ between the studies behind these lines.

Cc1cc(Nc2ncc(Cl)c(Nc3ccccc3S(=O)(=O)C(C)C)n2)c(OC(C)C)cc1C1CCNCC1 has an IC50 of 0.64 µM (Rh30; cell growth or viability; 72 h).
For COc1cc(/C=C/C(=O)/C=C(O)/C=C/c2ccncc2)ccc1O, the IC50 was 13.3 µM (CHO-K1; cell growth or viability; MTT; 72 h).
For Cc1ccc2nc(-c3ccc([N+](=O)[O-])cc3)n(Cc3ccccc3Cl)c2c1, the IC50 was 17.6 µM (human Rhabdomyosarcoma cell; cell growth or viability; MTT).
COc1ccc(-c2nc(C(=O)Nc3nnc(-c4cc5ccccc5n4C)s3)cc3c2[nH]c2ccccc23)cc1 has an IC50 of 30.2 µM (HL-60; cell growth or viability; MTT; 72 h).
COc1cccc2c1C(=O)c1c(O)c3c(c(O)c1C2=O)C[C@@](O)(C(=O)CO)C[C@@H]3O[C@H]1C[C@H](N)[C@H](O)[C@H](C)O1 gave an IC50 of 2.5 µM (CHO-K1; cell growth or viability; MTT; 72 h).
With COc1ccc(-c2nc3ccccc3n2Cc2ccccc2)cc1OC the IC50 was 18.4 µM (human Rhabdomyosarcoma cell; cell growth or viability; MTT).
With COc1ccccc1/C=C/CNCC(O)COc1ccc2ccccc2c1 (stereo not drawn) the IC50 was 16.3 µM (NCI-H1299; cell growth or viability; CCK-8; 72 h).
With C/C(=N\O)c1ccc(-c2cccc(O)c2)c(Cl)c1O the IC50 was 17.8 µM (NCI-H1299; cell growth or viability; MTT; 48 h).
For COCCCNC(=C\C(=O)/C=C/c1cccnc1)/C=C/c1cccnc1, the IC50 was 24.1 µM (CHO-K1; cell growth or viability; SRB; 72 h).
COc1cc(/C=C/C(=O)/C=C(O)/C=C/c2cccc3cnccc23)ccc1O has an IC50 of 32.6 µM (CHO-K1; cell growth or viability; SRB; 72 h).
For O=[N+]([O-])c1ccc(-c2nc3ccccc3[nH]2)cc1, the IC50 was 23.4 µM (human Rhabdomyosarcoma cell; cell growth or viability; MTT; 48 h).
For COc1ccccc1CCNCC(O)COc1cccc2[nH]c3ccccc3c12 (stereo not drawn), the IC50 was 15.2 µM (NCI-H1299; cell growth or viability; CCK-8; 72 h).
CCCCN(CCCC)C(=O)c1ncn2c(=O)n(C)nnc12 has an IC50 of 11 µM (D54; cell growth or viability; resazurin; 7 days).
Cc1ccc2nc(-c3ccc(Cl)cc3Cl)[nH]c2c1 has an IC50 of 29.9 µM (human Rhabdomyosarcoma cell; cell growth or viability; MTT; 48 h).
Cn1c(-c2nnc(NC(=O)c3cc4c([nH]c5ccccc54)c(-c4ccccc4)n3)s2)cc2ccccc21 gave an IC50 of 33.2 µM (HL-60; cell growth or viability; MTT; 72 h).
With COc1cc(Nc2nccc(-c3cnn4nc(OC)ccc34)n2)cc(C(F)(F)F)c1 the IC50 was 0.37 µM (SNU-840; cell growth or viability; ATP luminescence).
COc1ccccc1NCCCNCC(O)COc1cccc2[nH]c3ccccc3c12 (stereo not drawn) gave an IC50 of 8.9 µM (NCI-H1299; cell growth or viability; CCK-8; 72 h).
The IC50 of O=C(/C=C(/C=C/c1cccnc1)NC1CCCCC1)/C=C/c1cccnc1 is reported as 16.8 µM (CHO-K1; cell growth or viability; MTT; 72 h).
For CC(C)(C)Nc1c(-c2ccc(N)cc2)nc2ccccn12, the IC50 was 91 µM (Vero; cell growth or viability; MTT; 48 h).
For COc1ccccc1/C=C/CNCC(O)COc1cccc2[nH]ccc12 (stereo not drawn), the IC50 was 23.1 µM (NCI-H1299; cell growth or viability; CCK-8; 72 h).
The IC50 of CC(C)(C)Nc1c(-c2ccc([N+](=O)[O-])cc2)nc2ccccn12 is reported as 85 µM (Vero; cell growth or viability; MTT; 48 h).
The IC50 of COCOc1c(OC)cc(C(=O)c2csc(-c3ccccc3)n2)cc1OC is reported as 0.055 µM (B16-F1; cell growth or viability; SRB).
With O=C(/C=C(/C=C/c1cccnc1)NCCCO)/C=C/c1cccnc1 the IC50 was over 75 µM (CHO-K1; cell growth or viability; MTT; 72 h).
COc1ccccc1OCCNCC(O)COc1cccc2[nH]c3ccccc3c12 (stereo not drawn) has an IC50 of 32.4 µM (NCI-H1299; cell growth or viability; CCK-8; 72 h).
The IC50 of C=CCn1c(-c2ccc(OC)c(OC)c2)nc2ccccc21 is reported as 50.4 µM (human Rhabdomyosarcoma cell; cell growth or viability; MTT).
With Cn1nnc2c(-c3ccccc3)ncn2c1=O the IC50 was 7 µM (D54; cell growth or viability; resazurin; 7 days).
O=C(/C=C(O)/C=C/c1ccc[nH]1)/C=C/c1ccc[nH]1 gave an IC50 of 6.9 µM (CHO-K1; cell growth or viability; MTT; 72 h).
With Cc1ccc2nc(-c3ccco3)n(Cc3ccccc3)c2c1 the IC50 was 39.2 µM (human Rhabdomyosarcoma cell; cell growth or viability; MTT).
For CCCNc1nc(NCCC)nc(Nc2ccc(Br)cc2)n1, the IC50 was 22.5 µM (SK-BR-3; cell growth or viability; SRB; 72 h).
With CC(C)CNC(=C\C(=O)/C=C/c1cccnc1)/C=C/c1cccnc1 the IC50 was 17.7 µM (CHO-K1; cell growth or viability; MTT; 72 h).
The IC50 of CN(C)c1ccc(-c2nc3ccccn3c2NC(C)(C)C)cc1 is reported as 87 µM (Vero; cell growth or viability; MTT; 48 h).
With CC(C)C[C@H](NC(=O)[C@H](Cc1ccccc1)NC(=O)c1cnccn1)B(O)O the IC50 was 0.013 µM (NCI-H1437; cell growth or viability; ATP luminescence).
For Brc1ccc(Nc2nc(N/N=C\c3c[nH]c4ccccc34)nc(Nc3ccccc3)n2)cc1, the IC50 was 12.2 µM (SK-BR-3; cell growth or viability; SRB; 72 h).
The IC50 of O=C(/C=C(O)/C=C/c1ccc2ccccc2n1)/C=C/c1c[nH]c2ccccc12 is reported as 43.3 µM (CHO-K1; cell growth or viability; SRB; 72 h).
O=C(O)Cc1ccccc1Nc1c(Cl)cccc1Cl gave an IC50 of 50.1 µM (RAW264.7; reactive oxygen species; inhibitor; LPS-stimulated).
For COCCNC(=C\C(=O)/C=C/c1cccnc1)/C=C/c1cccnc1, the IC50 was 45.1 µM (CHO-K1; cell growth or viability; MTT; 72 h).
With Cc1[nH]c(/C=C2\C(=O)Nc3ccc(S(=O)(=O)N(C)c4cccc(Cl)c4)cc32)c(C)c1C(=O)N1CCN(C)CC1 the IC50 was 4.7 µM (Rh30; cell growth or viability; 72 h).
The IC50 of O=C(/C=C(/C=C/c1cccnc1)NCCO)/C=C/c1cccnc1 is reported as over 75 µM (CHO-K1; cell growth or viability; SRB; 72 h).
The IC50 of Cc1ccc2nc(-c3ccc(Cl)cc3)n(Cc3ccccc3)c2c1 is reported as 4.83 µM (human Rhabdomyosarcoma cell; cell growth or viability; MTT).
With COc1ccccc1/C=C/CNCC(O)COc1ccccc1 (stereo not drawn) the IC50 was 33.1 µM (NCI-H1299; cell growth or viability; CCK-8; 72 h).
O=C(/C=C(O)/C=C/c1ccccn1)/C=C/c1c[nH]c2ccccc12 has an IC50 of 22.3 µM (CHO-K1; cell growth or viability; MTT; 72 h).
The IC50 of Cc1ccc2nc(-c3ccccc3O)[nH]c2c1 is reported as 6.76 µM (human Rhabdomyosarcoma cell; cell growth or viability; MTT; 48 h).
COc1cc(/C=C/C(=O)/C=C(O)/C=C/c2ccccn2)ccc1O gave an IC50 of 30.9 µM (CHO-K1; cell growth or viability; SRB; 72 h).
COc1ccccc1/C=C/CNCC(O)COc1ccc(C2CCCCC2)cc1 (stereo not drawn) gave an IC50 of 29.5 µM (NCI-H1299; cell growth or viability; CCK-8; 72 h).
With O=C(/C=C(O)/C=C/c1ccncc1)/C=C/c1c[nH]c2ccccc12 the IC50 was 42.9 µM (CHO-K1; cell growth or viability; MTT; 72 h).
O=C1C=C(/C=C/c2cccnc2)N(CCCO)C(c2cccnc2)C1 (stereo not drawn) gave an IC50 of over 75 µM (CHO-K1; cell growth or viability; SRB; 72 h).
O=C(/C=C(O)/C=C/c1cccs1)/C=C/c1c[nH]c2ccccc12 gave an IC50 of 5.9 µM (CHO-K1; cell growth or viability; MTT; 72 h).
For CC1CS(=O)(=O)CCN1/N=C/c1ccc([N+](=O)[O-])o1 (stereo not drawn), the IC50 was 31 µM (RAW264.7; cell growth or viability; MTT).
